Measurements published in ChEMBL document CHEMBL4610003 (Bioorg Med Chem, 2020).
Converted amounts (≈) assume the structure as drawn.

Assays:
[1] = tested on: Mycobacterium tuberculosis; test: Antimycobacterial activity against Mycobacterium tuberculosis H37Rv assessed as bacterial growth inhibition under replicating, aerobic condition by microplate Alamar blue assay; assay type: functional
Procedure, shortened: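 Read-out is MIC90, the lowest concentration giving 90% growth inhibition of M.tb H37Rv, in µg/mL. Bacteria were grown under aerobic, replicating conditions (MABA).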

[2] = tested on: Mycobacterium tuberculosis; test: Antimycobacterial activity against Mycobacterium tuberculosis H37Rv assessed as bacterial growth inhibition incubated for 10 days under anerobic condition followed by incubation under ambient gaseous condition for […] by low oxygen recovery assay; assay type: functional
Procedure, shortened: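 Read-out is MIC90, the lowest concentration giving 90% growth inhibition of M.tb H37Rv, in µg/mL. Bacteria were held under non-replicating, low-oxygen conditions (LORA).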

[3] = biological target: Voltage-gated inwardly rectifying potassium channel KCNH2 (Homo sapiens, UniProt Q12809); test: Inhibition of human ERG
Sequence of Voltage-gated inwardly rectifying potassium channel KCNH2 (Q12809 whole entry): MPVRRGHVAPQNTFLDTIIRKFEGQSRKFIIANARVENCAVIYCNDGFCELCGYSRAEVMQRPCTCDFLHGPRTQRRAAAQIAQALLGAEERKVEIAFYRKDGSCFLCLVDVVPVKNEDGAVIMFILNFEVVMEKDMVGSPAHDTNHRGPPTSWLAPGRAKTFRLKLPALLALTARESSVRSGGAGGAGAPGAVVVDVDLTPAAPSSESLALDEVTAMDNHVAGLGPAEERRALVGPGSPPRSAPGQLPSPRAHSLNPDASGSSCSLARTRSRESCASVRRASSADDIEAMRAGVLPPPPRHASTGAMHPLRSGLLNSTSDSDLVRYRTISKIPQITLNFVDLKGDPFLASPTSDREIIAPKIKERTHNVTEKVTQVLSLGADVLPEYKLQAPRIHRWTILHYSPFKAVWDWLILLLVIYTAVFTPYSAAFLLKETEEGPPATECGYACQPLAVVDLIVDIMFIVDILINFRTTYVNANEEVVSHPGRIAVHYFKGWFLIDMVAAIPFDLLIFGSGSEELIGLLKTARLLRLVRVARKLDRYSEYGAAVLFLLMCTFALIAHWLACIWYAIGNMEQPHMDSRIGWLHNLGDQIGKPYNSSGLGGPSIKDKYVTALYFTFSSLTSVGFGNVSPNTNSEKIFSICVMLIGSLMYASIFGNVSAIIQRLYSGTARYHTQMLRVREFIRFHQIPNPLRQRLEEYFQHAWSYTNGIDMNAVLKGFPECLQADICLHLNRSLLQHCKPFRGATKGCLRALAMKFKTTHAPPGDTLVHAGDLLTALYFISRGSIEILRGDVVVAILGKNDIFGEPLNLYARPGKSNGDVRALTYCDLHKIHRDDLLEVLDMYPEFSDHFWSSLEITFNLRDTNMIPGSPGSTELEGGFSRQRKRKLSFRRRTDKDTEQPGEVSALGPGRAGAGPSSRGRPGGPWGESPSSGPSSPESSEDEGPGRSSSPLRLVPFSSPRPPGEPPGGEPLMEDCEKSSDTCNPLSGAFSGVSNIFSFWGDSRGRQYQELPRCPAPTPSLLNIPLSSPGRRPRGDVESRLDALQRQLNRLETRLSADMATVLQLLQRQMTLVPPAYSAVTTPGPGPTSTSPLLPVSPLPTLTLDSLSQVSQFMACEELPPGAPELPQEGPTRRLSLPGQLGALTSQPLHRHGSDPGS

[4] = Intrinsic clearance in human liver microsomes assessed per mg protein; assay type: ADME, Microsome; details: read-out: CLH
Procedure, shortened: (§1)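 Clearance of compound by human or mouse liver microsomes, expressed as µL/min/mg protein.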

[5] = Intrinsic clearance in mouse liver microsomes assessed per mg protein; assay type: ADME, Microsome; details: read-out: CLH; procedure, shortened: as §1
[6] = Clearance in CD-1 mouse at 2 to 3 mg/kg, iv administered as single bolus dose; assay type: ADME, organism-based; details: in vivo
Procedure, shortened: (§2)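 Male CD-1 mice received a single intravenous bolus at 2–3 mg/kg. Reported values are IV clearance and the apparent volume of distribution during the terminal phase, in L/kg.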

[7] = Apparent volume of distribution during terminal phase in CD-1 mouse at 2 to 3 mg/kg, iv administered as single bolus dose; assay type: ADME, organism-based; details: in vivo; procedure, shortened: as §2
[8] = AUC (0 to infinity) in CD-1 mouse at 10 mg/kg, po via gavage administered as single dose; assay type: ADME, organism-based; design: dose 10 mg/kg, route oral, time infinity; details: in vivo
Procedure, shortened: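 Male CD-1 mice given a single 10 mg/kg dose by oral gavage. Exposure is reported as area under the curve from 0 to infinity in µg*h/mL.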

[9] = Oral bioavailability in CD-1 mouse at 10 mg/kg administered via gavage as single dose; assay type: ADME, organism-based; details: in vivo
[10] = tested on: Vero; test: Cytotoxicity against African green monkey Vero cells assessed as reduction in cell viability incubated for 72 hrs by […] assay; assay type: cell-based; details: Chlorocebus sabaeus

| SMILES | MIC90 [1] [µg/mL] | MIC90 [2] [µg/mL] | IC50 [3] [µM] | microsomal CLint [4] [µL/min/mg] | microsomal CLint [5] [µL/min/mg] | clearance [6] [mL/min/kg] | Vz/F [7] [L/kg] | AUC(0-inf) [8] [ng·h/mL] | bioavailability [9] [%] | IC50 [10] [µg/mL] |
| --- | --- | --- | --- | --- | --- | --- | --- | --- | --- | --- |
| COc1cc([C@](O)(CCN(C)C)[C@@H](c2cc3cc(Br)ccc3nc2OC)c2cccc(OC)c2F)cc(SC)n1 (racemic) | < 0.02 | < 0.02 | > 30 | 4.8 | 20 | 13 | 32 | 4600 | 31 | > 10 |
| COc1nc2ccc(Br)cc2cc1[C@@H](c1ccnc(OC)c1OC)[C@@](O)(CCN(C)C)c1cc(SC)nc(SC)c1 (racemic) | < 0.02 | < 0.02 | 2.8 | 8.8 | 10 | 18 | 64 | 3900 | 41 | > 10 |
| CCSc1cc([C@](O)(CCN(C)C)[C@@H](c2cc3cc(C#N)ccc3nc2OC)c2cccc(OC)c2F)cc(SCC)n1 (racemic) | 0.1 (≈ 0.161 µM) | 0.2 (≈ 0.322 µM) | > 10 | 17 | 27 | 29 | 93 | 1400 | 24 | > 10 |
| COc1cc([C@](O)(CCN(C)C)[C@@H](c2cc3cc(C#N)ccc3nc2OC)c2cccc(OC)c2F)cc(SC)n1 (racemic) | 0.02 (≈ 0.0347 µM) | 0.04 (≈ 0.0694 µM) | > 10 | 16 | 36 | 42 | 54 | 1100 | 28 | > 10 |
| COc1cc([C@](O)(CCN(C)C)[C@@H](c2cc3cc(Br)ccc3nc2OC)c2cccc(OC)c2F)cc(OC(C)C)n1 (racemic) | < 0.02 | 0.03 (≈ 0.0467 µM) | > 30 | 3.4 | 6 | 8.9 | 34 | 9000 | 43 | > 10 |
| COc1nc2ccc(C#N)cc2cc1[C@@H](c1cccc(C)c1F)[C@@](O)(CCN(C)C)c1cc(SC)nc(SC)c1 (racemic) | 0.02 (≈ 0.0347 µM) | 0.17 (≈ 0.295 µM) | > 10 | 9.2 | 13 | 22 | 79 | 2400 | 31 | > 10 |
| COc1cc([C@](O)(CCN(C)C)[C@H](c2cccc(C)c2)c2cc3cc(Br)ccc3nc2OC)cc(OC(C)C)n1 (racemic) | 0.01 (≈ 0.0164 µM) | 0.01 (≈ 0.0164 µM) | > 10 |  |  |  |  |  |  |  |
| COc1cc([C@](O)(CCN(C)C)[C@@H](c2cc3cc(C#N)ccc3nc2OC)c2ccnc(OC)c2OC)cc(OC(F)F)n1 (racemic) | < 0.02 | 0.04 (≈ 0.0656 µM) | 7 | 2.5 | 11 | 24 | 40 | 3000 | 43 | > 10 |
| CCS(=O)(=O)c1cc([C@](O)(CCN(C)C)[C@@H](c2cc3cc(C#N)ccc3nc2OC)c2ccnc(OC)c2OC)cc(S(=O)(=O)CC)n1 (racemic) | 4.4 (≈ 6.31 µM) | 5 (≈ 7.17 µM) |  |  |  |  |  |  |  |  |
| CCSc1cc([C@](O)(CCN(C)C)[C@@H](c2cc3cc(Br)ccc3nc2OC)c2cccc3c2OCO3)cc(SCC)n1 (racemic) | 0.01 (≈ 0.0149 µM) | 0.06 (≈ 0.0895 µM) | > 10 | 9.5 | 12 | 3.4 | 9.4 | 5500 | 11 | > 10 |
| CCOc1cc([C@](O)(CCN(C)C)[C@@H](c2cc3cc(Br)ccc3nc2OC)c2ccnc(OC)c2OC)cc(OC)n1 (racemic) | < 0.02 | < 0.02 | 3.3 | 3.8 | 7.6 | 9.5 | 28 | 12700 | 70 | > 10 |
| COc1cccc([C@H](c2cc3cc(C#N)ccc3nc2OC)[C@@](O)(CCN(C)C)c2cc(SC)nc(SC)c2)c1F (racemic) | 0.03 (≈ 0.0506 µM) | 0.05 (≈ 0.0844 µM) | 5.1 | 15 | 20 | 44 | 53 | 1100 | 28 | > 10 |
| CCCOc1cc([C@](O)(CCN(C)C)[C@@H](c2cc3cc(Br)ccc3nc2OC)c2ccnc(OC)c2OC)cc(OC)n1 (racemic) | 0.01 (≈ 0.0153 µM) | 0.06 (≈ 0.0915 µM) |  | 8.2 | 6.5 | 6.9 | 44 | 10900 | 50 | > 10 |
| CCOc1cc([C@](O)(CCN(C)C)[C@@H](c2cc3cc(Br)ccc3nc2OC)c2ccnc(OC)c2OC)cc(OC(C)C)n1 (racemic) | < 0.02 | < 0.02 |  | 1.8 | 1.6 | 3.1 | 9.1 | 32000 | 58 | > 10 |
| CCSc1cc([C@](O)(CCN(C)C)[C@@H](c2cc3cc(C#N)ccc3nc2OC)c2ccnc(OC)c2OC)cc(SCC)n1 (racemic) | 0.06 (≈ 0.0947 µM) | 0.03 (≈ 0.0473 µM) | 1.5 |  |  |  |  |  |  |  |
| CCSc1cc([C@](O)(CCN(C)C)[C@@H](c2cc3cc(Br)ccc3nc2OC)c2ccnc(OC)c2OC)cc(N(C)C)n1 (racemic) | 0.04 (≈ 0.0596 µM) | 0.57 (≈ 0.85 µM) | > 10 |  |  |  |  |  |  |  |
| CCSc1cc([C@](O)(CCN(C)C)[C@@H](c2cc3cc(C#N)ccc3nc2OC)c2cccc3c2OCO3)cc(SCC)n1 (racemic) | < 0.02 | 0.05 (≈ 0.0811 µM) | > 10 |  |  |  |  |  |  |  |
| COc1cc([C@](O)(CCN(C)C)[C@@H](c2cc3cc(C#N)ccc3nc2OC)c2cccc(OC)c2F)cc(OC(F)F)n1 (racemic) | < 0.02 | < 0.02 |  |  |  |  |  |  |  |  |
| CCSc1cc([C@](O)(CCN(C)C)[C@@H](c2cc3cc(Br)ccc3nc2OC)c2ccnc(OC)c2OC)cc(SCC)n1 (racemic) | 0.04 (≈ 0.0582 µM) | 0.21 (≈ 0.305 µM) | 9.2 |  |  |  |  |  |  |  |
| COc1cc([C@](O)(CCN(C)C)[C@@H](c2cc3cc(Br)ccc3nc2OC)c2cccc(OC)c2F)cc(S(C)(=O)=O)n1 (racemic) | 0.46 (≈ 0.694 µM) | 0.73 (≈ 1.1 µM) | 1.8 |  |  |  |  |  |  |  |
| CCCOc1cc([C@](O)(CCN(C)C)[C@H](c2cccc(C)c2)c2cc3cc(Br)ccc3nc2OC)cc(OC)n1 (racemic) | 0.01 (≈ 0.0164 µM) | 0.02 (≈ 0.0329 µM) | > 10 |  |  |  |  |  |  |  |
| COc1cc([C@](O)(CCN(C)C)[C@@H](c2cc3cc(Br)ccc3nc2OC)c2ccnc(OC)c2OC)cc(N(C)C)n1 (racemic) | 0.45 (≈ 0.702 µM) | 0.02 (≈ 0.0312 µM) |  |  |  |  |  |  |  |  |
